# pIC50: −log10 of the molar value.
# Tests used:
# HL-60 [1] = experiment: Selectivity index, ratio of IC50 for NQO1-deficient chinese hamster V79 cells to IC50 for NQO1-deficient human HL60 cells; type: functional
# How it was run: (§1)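 Selectivity index is IC50 in the normal cells divided by IC50 in the cancer line. Normal cells: V79 and L929 in DMEM, PBMC in RPMI with phytohaemagglutinin. Cancer lines in RPMI with 10% FBS, seeded at 0.1 × 10^6 (HL-60) or 0.7 × 10^5 cells/well (solid tumors). Absorbance 550 nm; nonlinear regression.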
# OVCAR-8 [2] = experiment: Selectivity index, ratio of IC50 for NQO1-deficient chinese hamster V79 cells to IC50 for human OVCAR8 cells overexpressing NQO1
# How it was run: (§2)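 Selectivity index is IC50 in the normal cells divided by IC50 in the cancer line. All IC50s come from 72 h MTT assays. Normal cells: V79 and L929 in DMEM, PBMC in RPMI with phytohaemagglutinin. Cancer lines in RPMI with 10% FBS, seeded at 0.1 × 10^6 (HL-60) or 0.7 × 10^5 cells/well (solid tumors). Absorbance 550 nm; nonlinear regression.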
# L929 [3] = experiment: Selectivity index, ratio of IC50 for NQO1-deficient mouse L929 cells to IC50 for human OVCAR8 cells overexpressing NQO1; how it was run: as §1
# [4] = Cytotoxicity against human OVCAR8 cells overexpressing NQO1 assessed as reduction in cell viability after 72 hrs by MTT assay; type: functional, cell-based; conditions: OVCAR-8, 72 h
# How it was run: (§3)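 Cancer lines from NCI, grown in RPMI 1640 with 10% FBS, 2 mM L-glutamine, penicillin/streptomycin, 37 °C, 5% CO2; seeded 0.1 × 10^6 cells/well (HL-60) or 0.7 × 10^5 cells/well (solid tumours). Compounds in DMSO, final 0.1% v/v; DMSO vehicle as negative control.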
# [5] = Cytotoxicity against human PC3 cells overexpressing NQO1 assessed as reduction in cell viability after 72 hrs by MTT assay; type: functional, cell-based; conditions: PC-3, 72 h
# PC-3 = experiment: Selectivity index, ratio of IC50 for NQO1-deficient human PBMC to IC50 for human PC3 cells overexpressing NQO1; how it was run: as §1
# Mus musculus = organism: Mus musculus; experiment: Cytotoxicity against NQO1-deficient mouse L929 cells assessed as reduction in cell viability after 72 hrs by MTT assay; type: toxicity, cell-based; conditions: l929
# [6] = Selectivity index, ratio of IC50 for NQO1-deficient human PBMC to IC50 for human MDA-MB-435 cells overexpressing NQO1; how it was run: as §1
# [7] = Cytotoxicity against human SF295 cells overexpressing NQO1 assessed as reduction in cell viability after 72 hrs by MTT assay; type: functional, cell-based; conditions: SF-295, 72 h
# [8] = Cytotoxicity against human HCT116 cells expressing NQO1 assessed as reduction in cell viability after 72 hrs by MTT assay; type: functional, cell-based; conditions: HCT-116, 72 h; how it was run: as §3
# V79 [9] = experiment: Selectivity index, ratio of IC50 for NQO1-deficient chinese hamster V79 cells to IC50 for human MDA-MB-435 cells overexpressing NQO1; how it was run: as §1
# L929 [10] = experiment: Selectivity index, ratio of IC50 for NQO1-deficient mouse L929 cells to IC50 for NQO1-deficient human HL60 cells; type: functional; how it was run: as §1
# L929 [11] = experiment: Selectivity index, ratio of IC50 for NQO1-deficient mouse L929 cells to IC50 for human SF295 cells overexpressing NQO1; how it was run: as §1
# L929 [12] = experiment: Selectivity index, ratio of IC50 for NQO1-deficient mouse L929 cells to IC50 for human MDA-MB-435 cells overexpressing NQO1; how it was run: as §1
# [13] = Cytotoxicity against human MDA-MB-435 cells overexpressing NQO1 assessed as reduction in cell viability after 72 hrs by MTT assay; type: functional, cell-based; conditions: MDA-MB-435, 72 h; how it was run: as §3
# [14] = Cytotoxicity against NQO1-deficient human HL60 cells assessed as reduction in cell viability after 72 hrs by MTT assay; type: functional, cell-based; conditions: HL-60, 72 h; how it was run: as §3
# SF-295 [15] = experiment: Selectivity index, ratio of IC50 for NQO1-deficient human PBMC to IC50 for human SF295 cells overexpressing NQO1; how it was run: as §1
# [16] = Cytotoxicity against NQO1-deficient human PBMC assessed as reduction in cell viability after 72 hrs by MTT assay; type: toxicity, cell-based; conditions: pbmc
# L929 [17] = experiment: Selectivity index, ratio of IC50 for NQO1-deficient mouse L929 cells to IC50 for human PC3 cells overexpressing NQO1; how it was run: as §1
# V79 [18] = experiment: Selectivity index, ratio of IC50 for NQO1-deficient chinese hamster V79 cells to IC50 for human PC3 cells overexpressing NQO1; how it was run: as §1
# [19] = Cytotoxicity against NQO1-deficient chinese hamster V79 cells assessed as reduction in cell viability after 72 hrs by MTT assay; type: toxicity, cell-based, Cricetulus griseus; conditions: v79
# OVCAR-8 [20] = experiment: Selectivity index, ratio of IC50 for NQO1-deficient human PBMC to IC50 for human OVCAR8 cells overexpressing NQO1; how it was run: as §2
# HCT-116 [21] = experiment: Selectivity index, ratio of IC50 for NQO1-deficient mouse L929 cells to IC50 for human HCT116 cells expressing NQO1; how it was run: as §2
# HL-60 [22] = experiment: Selectivity index, ratio of IC50 for NQO1-deficient human PBMC to IC50 for NQO1-deficient human HL60 cells; how it was run: as §1
# HCT-116 [23] = experiment: Selectivity index, ratio of IC50 for NQO1-deficient chinese hamster V79 cells to IC50 for human HCT116 cells expressing NQO1; how it was run: as §2
# HCT-116 [24] = experiment: Selectivity index, ratio of IC50 for NQO1-deficient human PBMC to IC50 for human HCT116 cells expressing NQO1; how it was run: as §2
# SF-295 [25] = experiment: Selectivity index, ratio of IC50 for NQO1-deficient chinese hamster V79 cells to IC50 for human SF295 cells overexpressing NQO1; how it was run: as §1
SMILES,Ratio IC50 (HL-60 [1]),pIC50 [4],pIC50 [5],Ratio IC50 (PC-3),pIC50 (Mus musculus),pIC50 [7],pIC50 [8],Ratio IC50 (V79 [9]),Ratio IC50 (L929 [10]),Ratio IC50 (L929 [11]),Ratio IC50 (L929 [12]),pIC50 [13],pIC50 [14],Ratio IC50 (SF-295 [15]),pIC50 [16],Ratio IC50 (L929 [17]),Ratio IC50 (V79 [18]),pIC50 [19],Ratio IC50 (HL-60 [22]),Ratio IC50 (HCT-116 [23]),further results
O=C1C2=C(OC(Cn3cc(C[Se]c4ccccc4)nn3)C2)C(=O)c2ccccc21 (stereo unspecified),2.4,6.04,5.85,2,5.67,6.01,5.62,3.2,2.6,2.1,3.4,6.21,6.09,2.8,5.55,1.5,1.4,5.69,–,–,Ratio IC50 (OVCAR-8 [2]): 2.2; Ratio IC50 (L929 [3]): 2.3; Ratio IC50 [6]: 4.5; Ratio IC50 (OVCAR-8 [20]): 3
CC1(C)OC2=C(C(=O)C(=O)c3ccccc32)[C@@H](n2cc(C[Se]c3ccccc3)nn2)[C@@H]1Br,1.7,6.04,5.72,0.9,5.76,5.82,5.95,1.6,1.4,1.1,1.3,5.88,5.91,1.2,–,0.9,1.1,5.66,1.5,1.9,Ratio IC50 (HCT-116 [21]): 1.5; Ratio IC50 (OVCAR-8 [2]): 2.3; Ratio IC50 (L929 [3]): 1.8; Ratio IC50 (OVCAR-8 [20]): 2
O=C1C=C(NCc2cn(C[Se]c3ccccc3)nn2)C(=O)c2ccccc21,3.5,5.72,5.68,–,5.42,6.01,5.76,–,3.3,3.9,–,5.51,5.95,4.8,5.32,–,–,5.40,4.2,2.3,Ratio IC50 (HCT-116 [21]): 2.2; Ratio IC50 (HCT-116 [24]): 2.7; Ratio IC50 (SF-295 [25]): 4.1
[N-]=[N+]=NCC1CC2=C(O1)c1ccccc1C(=O)C2=O (stereo unspecified),1,6.46,6.29,3.5,5.97,6.41,6.20,2.1,1.2,2.7,2.7,6.41,6.09,4.6,5.74,2,1.6,6.09,–,1.3,Ratio IC50 (HCT-116 [24]): 2.8; Ratio IC50 (OVCAR-8 [2]): 2.3; Ratio IC50 (L929 [3]): 3; Ratio IC50 [6]: 4.6; Ratio IC50 (OVCAR-8 [20]): 5.1
O=C1C(Br)=C(NCc2cn(C[Se]c3ccccc3)nn2)C(=O)c2ccccc21,2.7,–,5.64,–,5.48,5.79,5.78,2.1,2.9,2,2.3,5.84,5.95,–,5.41,–,–,5.52,3.4,1.8,Ratio IC50 (HCT-116 [21]): 1.9; Ratio IC50 [6]: 2.6; Ratio IC50 (SF-295 [25]): 1.8
C#Cc1cccc(NC2C3=C(OC2(C)C)c2ccccc2C(=O)C3=O)c1 (stereo unspecified),8.3,5.60,5.73,1.5,5.60,5.59,5.83,–,9.6,–,–,5.69,6.59,–,5.55,1.3,1.1,5.67,10.7,1.45,Ratio IC50 (HCT-116 [21]): 1.68; Ratio IC50 (HCT-116 [24]): 1.89
O=C1C(=O)c2ccccc2C2=C1CC(Cn1cc(C[Se]c3ccccc3)nn1)O2 (stereo unspecified),3.3,7.15,6.62,5.4,6.21,6.66,–,1.5,4.7,2.8,2.1,6.54,6.89,5.9,5.88,2.5,1.8,6.36,10,–,Ratio IC50 (OVCAR-8 [2]): 6.2; Ratio IC50 (L929 [3]): 8.8; Ratio IC50 [6]: 4.5; Ratio IC50 (SF-295 [25]): 2; Ratio IC50 (OVCAR-8 [20]): 18.7
